Measured values published in article PMC3383025 (Molecular Cancer Therapeutics, 2009).
“And” between values parts separate entries of the source, which are not always exact repeats. Equal entries are not always repeated. Where two headings read alike, the source gives them in different places.

What was measured:
LNCaP cells [1] = assay: Intracellular free Ca+2; format: cell-based, human; settings: for Intracellular free calcium: 10 min after exposure to 1 µmol/L, starting concentration ~40 nmol/L
AR protein = assay: Western blot analysis of AR protein; format: cell-based, human; settings: LNCaP cells; for AR Protein (% of control): after 24 h of exposure to 1 µmol/L
CWR22Rv1 = assay: Clonogenic survival assay; format: cell-based, human; settings: loss of 50% clonogenic ability after 48 h exposure
MDA-PC-2b = assay: Clonogenic survival assay; format: cell-based, human; settings: loss of 50% clonogenic ability after 48 h exposure
LAPC-4 = assay: Clonogenic survival assay; format: cell-based, human; settings: loss of 50% clonogenic ability after 48 h exposure
VCaP = assay: Clonogenic survival assay; format: cell-based, human; settings: loss of 50% clonogenic ability after 48 h exposure
LNCaP = assay: Clonogenic survival assay; format: cell-based, human; settings: for Killing ability LD50: loss of 50% clonogenic ability after 48 h exposure; for CC50: read-out: Cell death of LNCaP LC50
[2] = cited from earlier work
AR mRNA = AR mRNA by reverse transcription-PCR; format: cell-based, human; settings: LNCaP, LAPC-4 and CWR22Rv1 cells; 1 µmol/L TG, various times
[3] = tested on: IRE1-dependent XBP-1 processing; assay: ER stress: IRE1-dependent XBP-1/venus processing, fluorescent cells; format: cell-based, human
[4] = tested on: androgen ablation refractory human prostate cancer lines; assay: Clonogenic survival assay, each of the five lines; format: cell-based; settings: LNCaP, LAPC-4, VCaP, MDA-PCa-2b, CWR22Rv1
Outline: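 Clonogenic survival of each prostate cancer line after 48 h exposure to a concentration series of test compound. LD₅₀ is the nmol/L concentration causing 50% loss of clonogenic ability.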

LNCaP cells [5] = settings: over the next 18 to 36 hours after return to baseline; cited from earlier work
total protein synthesis = assay: Total protein synthesis, S35-methionine incorporation; format: cell-based, human; settings: LNCaP; at 24 hours post-TG exposure
Outline: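 LNCaP cells were treated for 6 or 24 h (1 µmol/L test compound) and labelled with S³⁵-methionine for 30 min before lysis. Incorporation was measured as TCA-precipitable counts and expressed per cell as percent of incorporation in exponentially growing untreated cells.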

[6] = molecular target: rabbit skeletal muscle SERCA pump (Oryctolagus cuniculus, UniProt P04191); assay: SERCA pump activity inhibition; format: biochemical
Sequence of rabbit skeletal muscle SERCA pump (P04191 1-994 isoform P04191-2): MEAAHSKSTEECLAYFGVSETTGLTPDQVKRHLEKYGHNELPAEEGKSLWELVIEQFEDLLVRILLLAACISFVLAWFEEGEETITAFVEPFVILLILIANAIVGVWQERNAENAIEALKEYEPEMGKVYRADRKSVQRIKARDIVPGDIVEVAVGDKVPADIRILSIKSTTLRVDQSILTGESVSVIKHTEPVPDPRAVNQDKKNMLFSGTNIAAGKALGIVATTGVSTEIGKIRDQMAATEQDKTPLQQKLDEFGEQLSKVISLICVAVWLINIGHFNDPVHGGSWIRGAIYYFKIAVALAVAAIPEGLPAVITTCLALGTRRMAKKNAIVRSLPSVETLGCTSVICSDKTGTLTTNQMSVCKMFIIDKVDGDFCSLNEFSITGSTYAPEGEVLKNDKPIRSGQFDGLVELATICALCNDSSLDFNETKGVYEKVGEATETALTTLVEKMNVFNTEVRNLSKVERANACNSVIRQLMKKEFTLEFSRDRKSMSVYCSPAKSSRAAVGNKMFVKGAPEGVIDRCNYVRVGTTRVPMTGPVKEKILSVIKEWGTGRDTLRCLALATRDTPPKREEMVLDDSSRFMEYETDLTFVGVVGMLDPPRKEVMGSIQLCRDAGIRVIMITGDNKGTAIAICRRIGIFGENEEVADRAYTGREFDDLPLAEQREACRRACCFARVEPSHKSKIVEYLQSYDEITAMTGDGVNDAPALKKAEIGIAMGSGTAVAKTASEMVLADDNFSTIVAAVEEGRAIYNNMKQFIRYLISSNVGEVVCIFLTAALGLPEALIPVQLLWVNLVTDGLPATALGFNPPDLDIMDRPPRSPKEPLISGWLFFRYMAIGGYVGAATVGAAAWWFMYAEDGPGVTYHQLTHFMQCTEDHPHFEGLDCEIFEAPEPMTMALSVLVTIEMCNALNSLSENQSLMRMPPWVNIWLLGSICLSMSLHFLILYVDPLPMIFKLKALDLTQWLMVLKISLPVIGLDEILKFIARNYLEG

LNCaP cells [7] = assay: Percentage of cells in cycle, Ki67 flow cytometry; format: cell-based, human; settings: TG exposure, untreated 91% ± 2%
[8] = tested on: AR-specific protein synthesis; format: cell-based, human
Outline: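 LNCaP cells exposed to 1 µmol/L test compound for 6 or 24 h, then pulsed with S³⁵-methionine for 30 min before lysis. AR was immunoprecipitated from an aliquot of the labelled total protein with N-20 anti-AR antibody and Protein-A agarose beads, then Western blotted. AR-associated radioactivity was captured on X-ray film and quantitated by imaging.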

Molecule	Intracellular free calcium (LNCaP cells [1]) [nmol/L]	AR Protein (% of control) (AR protein)	Killing ability LD50 (CWR22Rv1) [nmol/L]	Killing ability LD50 (MDA-PC-2b) [nmol/L]	Killing ability LD50 (LAPC-4) [nmol/L]	Killing ability LD50 (VCaP) [nmol/L]	Killing ability LD50 (LNCaP; LNCaP)	CC50 (LNCaP; after 48 h of exposure) [nM]	host toxicity on systemic administration [2]	further results
alanyl-12ADT [Analog A12ADT]	410 ± 45	15 ± 4 % of control	38 ± 11	40 ± 6	28 ± 7	23 ± 9	8 ± 4 nmol/L	8 ± 4	–	–
C/C=C(/C)C(=O)O[C@H]1C(C)=C2[C@H]([C@@H]1OC(=O)CCCCCCC)[C@@](C)(OC(C)=O)C[C@H](OC(=O)CCCCCCCCCCCN)[C@@]1(O)[C@H]2OC(=O)[C@@]1(C)O [Analog 12ADT, 8-O-(12-dodecanyl)-8-O-debutanoyl TG]	369 ± 23	14 ± 3 % of control	85 ± 27	95 ± 35	80 ± 19	67 ± 25	55 ± 12 nmol/L	55 ± 12	cannot be given systemically without host toxicity	–
C/C=C(/C)C(=O)O[C@H]1C(C)=C2[C@H]([C@@H]1OC(=O)CCCCCCC)[C@@](C)(OC(C)=O)C[C@H](OC(=O)CCCCCCCCCCCNC(=O)C[C@H](N)C(=O)O)[C@@]1(O)[C@H]2OC(=O)[C@@]1(C)O [Analog D12ADT, asparty-12ADT]	385 ± 40	11 ± 6 % of control	39 ± 7	51 ± 12	55 ± 9	70 ± 18	40 ± 12 nmol/L	40 ± 12	–	–
C/C=C(/C)C(=O)O[C@H]1C(C)=C2[C@H]([C@@H]1OC(=O)CCCCCCC)[C@@](C)(OC(C)=O)C[C@H](OC(=O)CCC)[C@@]1(O)[C@H]2OC(=O)[C@@]1(C)O [TG, Thapsigargin, reference compound]	441 ± 35	10 ± 2 % of control	38 ± 9	43 ± 12	25 ± 6	20 ± 7	10 nmol/L and 10 ± 5 nmol/L	–	cannot be given systemically without host toxicity	initial increase in Cai (LNCaP cells [1]; from ~40 nmol/L, within minutes): > 300 nmol/L; change in AR mRNA (AR mRNA): no change; depletion of AR protein (AR protein; by 24 hours of TG exposure): 90%; percent of fluorescent (ER-stressed) cells ([3]; XBP-1/venus-transfected LNCaP and CWR22Rv1, 500 µmol/L TG, by 24 hours): > 80%; LD50 for each of the lines [4]: < 100 nmol/L; delayed sustained increase in Cai (LNCaP cells [5]): > 1 µmol/L; inhibition of general protein synthesis (total protein synthesis): > 60%; IC50 [6]: 13 ± 2 nM; Ki67+ cells (LNCaP cells [7]; 24 hours): 25% ± 8%; Ki67+ cells (LNCaP cells [7]; 48 hours): > 10%; CC50 (LNCaP; Homo sapiens, LNCaP, 48 h): 10 ± 5 nM; decrease in rate of AR-specific protein synthesis ([8]; LNCaP cells, 1 µmol/L TG): > 90%; inhibition of AR-specific protein synthesis ([8]; LNCaP, at 24 hours post-TG exposure): > 90%
leucyl-12ADT [Analog L12ADT]	414 ± 44	8 ± 4 % of control	34 ± 16	42 ± 5	32 ± 9	25 ± 11	14 ± 8 nmol/L	14 ± 8	–	cells with IRE1-dependent XBP-1 processing (flow cytometric GFP) ([3]; LNCaP, 500 nmol/L, within 24 h): all cells
